Reference: ChEMBL document CHEMBL1137079, “Synthesis and structure-activity relationships of 3-aminobenzophenones as antimitotic agents” (J Med Chem, 2004)

Experiments:
HT-29 = assay: In vitro cytotoxic activity against human HT-29 cell line of colorectal carcinoma; format: functional, cell-based
Outline: (§1)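 Cells kept in RPMI-1640 with 5% fetal bovine serum; log-phase cells seeded at 5000 cells/mL/well, exposed to various drug concentrations for 72 h. Growth read by methylene blue dye assay; IC50 (50% growth inhibition versus control) derived graphically. Mean and SD of at least three independent experiments.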

KB [1] = assay: In vitro cytotoxic activity against human KB-VIN10 cell line overexpressing P-gp 170/MDR; format: functional, cell-based
Outline: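 Vincristine-selected P-gp170/MDR-overexpressing KB line, maintained with 10 nM vincristine, then grown drug-free for 3 days before use. Log-phase cells seeded at 5000 cells/mL/well, exposed 72 h to various drug concentrations; methylene blue dye readout, IC50 (50% growth inhibition versus control) taken graphically. Mean and SD, at least three independent experiments.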

KB [2] = assay: In vitro cytotoxic activity against human KB cell line of epidermoid carcinoma; format: functional, cell-based; outline: as §1
TSGH = assay: In vitro cytotoxic activity against human TSGH cell line of stomach carcinoma; format: functional, cell-based; outline: as §1
Tubulin = Tubulin (Bos taurus, UniProt Q6B856+Q862L2+Q862F3); assay: Inhibitory concentration required against MAP-rich tubulin polymerization; format: functional
[3] = target: Tubulin alpha chain (Sus scrofa) (UniProt P02550); assay: Ability to inhibit 3[H]Colchicine binding to colchicine-binding domain of tubulin; Strong inhibition
Sequence of Tubulin alpha chain (Sus scrofa) (P02550 whole entry, looked up, the tested form may be a part): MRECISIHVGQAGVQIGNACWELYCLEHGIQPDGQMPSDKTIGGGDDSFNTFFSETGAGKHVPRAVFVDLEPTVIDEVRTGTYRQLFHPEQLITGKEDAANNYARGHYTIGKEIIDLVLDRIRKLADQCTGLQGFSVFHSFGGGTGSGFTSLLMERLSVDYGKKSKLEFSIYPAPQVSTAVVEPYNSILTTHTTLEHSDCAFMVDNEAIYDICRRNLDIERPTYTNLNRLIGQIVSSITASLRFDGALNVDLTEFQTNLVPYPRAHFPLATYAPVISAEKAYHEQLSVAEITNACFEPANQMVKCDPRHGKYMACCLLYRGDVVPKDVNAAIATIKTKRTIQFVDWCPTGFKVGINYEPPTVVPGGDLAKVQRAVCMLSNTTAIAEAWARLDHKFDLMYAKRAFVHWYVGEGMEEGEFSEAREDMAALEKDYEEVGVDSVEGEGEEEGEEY

[4] = target: Tubulin alpha chain (Sus scrofa) (UniProt P02550); assay: Ability to inhibit 3[H]Colchicine binding to colchicine-binding domain of tubulin; effective inhibition
[5] = target: Tubulin alpha chain (Sus scrofa) (UniProt P02550); assay: Ability to inhibit 3[H]Colchicine binding to colchicine-binding domain of tubulin; Weak inhibition

IC50 (Tubulin) [nM] | inhibition [3] | inhibition [4] | inhibition [5] | Structure (SMILES) | IC50 (HT-29) [nM] | IC50 (KB [1]) [nM] | IC50 (KB [2]) [nM] | IC50 (TSGH) [nM]
300 | Strong inhibition |  |  | COc1ccc(C(=O)c2cc(OC)c(OC)c(OC)c2)cc1N | 33 | 31 | 32 | 33
6400 |  |  |  | COc1cc(C(=O)c2ccc(OC(C)C)c(N)c2)cc(OC)c1OC | 1300 | 800 | 900 | 900
11000 |  |  |  | COc1cc(C(=O)c2ccc(Cl)c(N)c2)cc(OC)c1OC | 4000 | 3800 | 800 | 4000
17000 |  |  |  | COc1cc(C(=O)c2cc(N)cc(Cl)c2)cc(OC)c1OC | 1900 | 2900 | 1400 | 1500
42000 |  |  |  | CCCOc1ccc(C(=O)c2cc(OC)c(OC)c(OC)c2)cc1N | 9000 | 8600 | 3800 | 4800
2700 |  |  |  | COc1cc(C(=O)c2ccc(Cl)cc2N)cc(OC)c1OC | 1000 | 800 | 710 | 800
700 |  |  |  | CCOc1ccc(C(=O)c2cc(OC)c(OC)c(OC)c2)cc1N | 45 | 40 | 59 | 42
100 |  |  |  | COc1cc(C(=O)c2cc(Cl)ccc2N)cc(OC)c1OC | 218 | 162 | 195 | 185
> 50000 |  |  |  | COc1ccc(Cc2cc(OC)c(OC)c(OC)c2)cc1N | > 10000 | > 10000 | > 10000 | > 10000
400 |  |  |  | COc1ccc(C(=O)c2cc(OC)c(OC)c(OC)c2)cc1O [PHENSTATIN] | 560 | 30 | 30 | 170

Second part, the compound before the results:

Structure (SMILES) | IC50 (Tubulin) [nM] | inhibition [3] | inhibition [4] | inhibition [5] | IC50 (HT-29) [nM] | IC50 (KB [1]) [nM] | IC50 (KB [2]) [nM] | IC50 (TSGH) [nM]
COc1ccc(/C=C\c2cc(OC)c(OC)c(OC)c2)cc1N |  |  |  |  | 7.9 | 7.5 | 8.2 | 7.7
COc1cc(N)cc(C(=O)c2cc(OC)c(OC)c(OC)c2)c1 | 2600 |  |  |  | 163 | 307 | 590 | 157
COc1cc(C(=O)c2cc(N)ccc2Cl)cc(OC)c1OC | 600 |  | effective inhibition |  | 163 | 125 | 180 | 157
COc1ccc(N)cc1C(=O)c1cc(OC)c(OC)c(OC)c1 | 2900 |  |  | Weak inhibition | 400 | 324 | 306 | 497
COc1ccc(C(=O)c2cc(OC)c(OC)c(OC)c2)c(N)c1 | 400 | Strong inhibition |  |  | 42 | 24 | 32 | 26
COc1ccc(/C=C\c2cc(OC)c(OC)c(OC)c2)cc1O [COMBRETASTATIN A4] |  |  |  |  | 260 | 2.4 | 2.1 | 45
COc1ccc(N)c(C(=O)c2cc(OC)c(OC)c(OC)c2)c1 | 1000 |  |  |  | 148 | 352 | 127 | 100
